From PubChem BioAssay
PKD1 inh: blocks activity of human protein kinase D1; Q15139; PKD1 kinase fluorescence polarization assay; inhibition, % (concentration not given with the values); actives 0.056% (n = 200,000); AID 797
EBV gp42 inh: EBV gp42 inhibition | Fluorescence polarization binding assay, mP read-out | inhibition, % (tested at 21.74 µM) | actives 0.42% (n = 220,000) | AID 1085
Target sequence (Q1HVG2 whole entry, looked up): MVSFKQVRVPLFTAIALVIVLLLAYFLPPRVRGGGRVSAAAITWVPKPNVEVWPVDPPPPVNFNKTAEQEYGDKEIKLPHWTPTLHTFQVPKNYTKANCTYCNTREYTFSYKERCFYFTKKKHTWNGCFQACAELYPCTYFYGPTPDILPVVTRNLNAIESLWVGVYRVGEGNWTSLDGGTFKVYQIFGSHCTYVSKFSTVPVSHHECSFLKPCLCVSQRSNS
14-3-3 Bad PPI: disrupts binding of bovine 14-3-3 zeta to phospho-Bad peptide; actives 0.71% (n = 220,000); P63103; TR-FRET 14-3-3zeta/Dy647-pBad peptide displacement, 1 h; inhibition, % at 21.7 µM; AID 781;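 active = inhibition above about 70%, limit read from the data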;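 also: 0% = full 14-3-3 plus peptide FRET controls and 100% = background without 14-3-3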
Target sequence (P63103 whole entry, looked up): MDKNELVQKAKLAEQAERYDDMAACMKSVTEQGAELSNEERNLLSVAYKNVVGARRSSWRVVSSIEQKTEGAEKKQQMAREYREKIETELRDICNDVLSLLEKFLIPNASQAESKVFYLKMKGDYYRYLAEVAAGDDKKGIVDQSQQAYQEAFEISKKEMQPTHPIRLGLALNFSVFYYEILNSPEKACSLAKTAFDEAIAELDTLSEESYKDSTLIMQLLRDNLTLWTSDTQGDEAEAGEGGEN
eIF4E 4G PPI: inhibitors of eIF4E and eIF4G interaction in translation initiation. P63073+Q04637. TR-FRET eIF4E-eIF4GI(517-606) binding, 2 h. inhibition, % at 21.7 µM. actives 0.37% (n = 220,000). AID 782;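 active = inhibition above about 30%, limit read from the data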;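 also: 0% = full FRET control wells and 100% = background wells lacking eIF4GI fragment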
RBBP9 inhibitor: blocks human serine hydrolase RBBP9; inhibition, % at 7.94 µM; AID 1515; recombinant RBBP9, FP-Rh probe fluorescence polarization; actives 0.2% (n = 220,000); O75884;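 active = inhibition above the campaign mean of all tested compounds plus 3 SD, cut at about 14% in these data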;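 also: plate controls were DMSO wells with RBBP9 for no effect and wells lacking RBBP9 protein for full effect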
Target sequence (O75884 whole entry, looked up): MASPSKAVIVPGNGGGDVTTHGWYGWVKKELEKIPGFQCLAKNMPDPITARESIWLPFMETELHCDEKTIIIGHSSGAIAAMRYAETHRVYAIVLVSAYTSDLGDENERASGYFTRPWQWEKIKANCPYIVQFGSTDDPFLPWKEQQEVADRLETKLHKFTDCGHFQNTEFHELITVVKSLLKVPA
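Measured by – fluorescence polarization · Test system – RBBP9 protein · Input – 2.5 µM RBBP9 dispensing solution, before mixing · Measure – percent inhibition from mP, scaled between DMSO and no-protein wells · Benchmarks – DMSO-treated enzyme wells and wells lacking RBBP9 · Times – preincubation 30 min plus labeling 45 min at 25 °C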
* = called active by the depositor; nt = no result given; + = active, no number; [ ] = remark or other dose. An excerpt weighted towards active compounds, which were near 1.6% of everything screened. Rule as the data show it, unless noted: active = inhibition above about 50%; inactive = the rest.

SMILES | PKD1 inh | EBV gp42 inh | 14-3-3 Bad PPI | eIF4E 4G PPI | RBBP9 inhibitor
C/C=C(\C)C(=O)Nc1cccc(C2=NOC3(C2)C[C@@H](C(N)=O)N(C(=O)/C(C)=C/C)C3)c1 (stereo partly specified) | nt | -15.1 | 0.6 | 96.0* | nt
CC(C)NC(=O)c1cc(=O)n(C)c(=O)n1C | 6.9 | 0.8 | 87.6* | -6.5 | -4.8
COc1ccc(CNC(=O)COC(=O)c2ccccn2)cc1 | -4.8 | -3.7 | -5.7 | -5.1 | -9.6
O=C(O)c1ccc2c(=O)[nH]c(CCl)nc2c1 | -3.3 | -20.5 | 1.6 | 2.3 | 4.5
Cc1cccc(C)c1NC(=O)COC(=O)c1ccc2c(c1)OCO2 | -2.4 | -4.4 | 1.2 | 1.5 | -8.8
CN1CCCc2cc3c(C(F)(F)F)cc(=O)oc3nc21 | -5.0 | 131.6* | 3.5 | 2.7 | 0.9
Cc1ccc(NC(=O)CN2C(=O)N/C(=C/c3cc(C)n(-c4cccc(C(=O)O)c4)c3C)C2=O)cc1 | -2.1 | 15.2 | 34.6 | 34.9* | -2.9
O=C(Nc1cccnc1)c1cc2c(ccc3ccccc32)o1 | -2.1 | -19.2 | 76.7* | 75.7* | -12.8
O=C(O)CSc1cc(NS(=O)(=O)c2cccc([N+](=O)[O-])c2)c2ccccc2c1O | nt | -2.3 | 85.7* | 23.7 | 1.9
CCN(CCC(=O)Nc1cc([N+](=O)[O-])ccc1OC)Cc1ccccc1 | -8.8 | -3.6 | 7.2 | -1.7 | 3.1
COc1ccc(-c2cc(C(F)(F)F)n3nc(C(=O)Nc4c(C)n(C)n(-c5ccccc5)c4=O)cc3n2)cc1 | -1.8 | 8.4 | 5.2 | -1.4 | 2.1
Cc1nnc(NC(=O)CSc2cn(CCNC(=O)c3ccccc3)c3ccccc23)s1 | -12.1 | 54.5* | -12.5 | -1.7 | -6.6
Cc1noc(NS(=O)(=O)c2ccc(N3Cc4ccccc4C3=O)cc2)c1C | -7.0 | 0.5 | +[fluorescence artefact?] | 0.8 | -2.3
COc1ccc(NC2=Nc3ccccc3N3C2=Nc2c(c(C)nn2-c2ccc(C)cc2)C3c2cccnc2)cc1 (stereo unspecified) | -2.0 | 35.4 | -14.6 | -3.9 | -2.5
O=C(Nc1nc2ccccc2s1)C1CCN(S(=O)(=O)c2cc([N+](=O)[O-])ccc2Cl)CC1 | nt | -2.6 | 40.3 | 12.9 | -20.1
COCc1cc(=O)n2[nH]c(-c3cccs3)cc2n1 | nt | -9.4 | 4.7 | -0.3 | -3.3
O=C(NC1CCCCCCC1)C1CCN(S(=O)(=O)N2CCCC2)CC1 | -6.4 | -2.2 | -5.8 | 58.4* | -3.6
CCCCNC(C(=O)Nc1ccc([N+](=O)[O-])cc1Br)c1ccccc1 (stereo unspecified) | 2.7 | -12.6 | 71.1* | 1.1 | -6.4
COC(=O)c1ccc2c(c1)NC(=O)CS2 | -3.6 | 6.5 | -2.1 | 0.4 | -2.7
CN(C)S(=O)(=O)c1ccc(N2CCCC2)c(C(=O)N2CCN(c3ccc([N+](=O)[O-])cc3)CC2)c1 | 2.4 | -20.2 | -2.4 | 0.6 | 2.8
COc1ccccc1NC(=O)CC(c1ccc(OC(C)C)cc1)c1ccccc1OC (stereo unspecified) | 3.2 | 69.5* | -6.3 | 0.1 | -6.5
Cc1cc[n+](-c2[nH]c(=O)sc2/C=N/N=C(\[O-])c2ccccc2)cc1 | nt | 24.5 | -2.4 | 6.0 | -3.4
N#Cc1c(C#N)c(O)c2ccccc2c1O | nt | 68.3* | 5.1 | -0.7 | -3.7
O=C(CNC(=O)c1ccc2c(c1)OCCO2)N/N=C/c1cccc(Br)c1 | -4.5 | -6.6 | 6.2 | -0.5 | -0.8
CCC1(C)Cc2ccccc2/C(=C/C(=O)N2CCCCC2)N1 (stereo unspecified) | -2.7 | 8.3 | 77.0* | 3.9 | -0.3
SMILES | PKD1 inh | EBV gp42 inh | 14-3-3 Bad PPI | eIF4E 4G PPI | RBBP9 inhibitor
CC1CCCCC1NCC(=O)NCc1ccc(F)cc1 (stereo unspecified) | -0.8 | -0.4 | 57.4 | 0.7 | -4.2
CN(C)S(=O)(=O)c1cccc(NC(=O)c2cc3ccccc3o2)c1 | -7.9 | 6.5 | 75.1*[fluorescence artefact?] | 1.0 | -8.8
Cc1ccc(C(C)C)c(OCc2n[nH]c(=S)o2)c1 | -1.7 | -10.5 | -28.3 | -3.0 | -6.5
FC(F)(F)c1cccc(N2CCN(CC3CC4C=CC3C4)CC2)c1 (stereo unspecified) | -2.2 | -28.1 | 83.0* | 16.6 | -5.8
CC(CN1CCN(C)CC1)OC(=O)c1ccccc1Cl (stereo unspecified) | -3.7 | -20.6 | 84.9* | 13.4 | -6.5
Fc1cccc2sc(Nc3nc4cc5c(cc4s3)OCO5)nc12 | -4.1 | -7.7 | -14.4 | 5.8 | 6.4
CC(=O)Nc1ccc(NC(=O)Cn2c(=O)n(-c3ccccc3)c(=O)c3oc4ccccc4c32)cc1 | -0.7 | 3.9 | -12.2 | 0.4 | -10.2
Cc1cc(Nc2ccccc2)nc(NCc2ccccc2)n1 | 28.1 | -4.6 | 6.7 | 7.2 | -2.1
Fc1ccc(-c2nnc(SCc3cccnc3)o2)cc1 | -3.5 | 4.7 | -5.8 | 1.6 | -7.2
O=C(Nc1nc2c(s1)CCCC2)Oc1ccccc1 | -2.6 | -22.8 | 9.9 | -25.7 | -10.2
COC(=O)COc1ccc(S(=O)(=O)Nc2ccc3c(c2)OCO3)cc1 | -9.0 | 4.7 | -11.4 | 55.4*[fluorescence artefact?] | -2.0
COc1cc(C2C3CN(C)CC=C3C(C#N)=C(N)C2(C#N)C#N)ccc1OC(C)C (stereo unspecified) | -4.0 | 10.3 | -9.7 | -4.9 | -3.4
N#CCC(=O)Nc1ccc(C(F)(F)F)cc1N1CCOCC1 | 1.6 | -2.1 | -8.4 | -2.8 | -9.2
CCCCn1nc(NC(=O)c2cccs2)c2cc3ccccc3nc21 | -7.7 | -16.4 | 39.4 | 1.3 | -9.4
Cn1cc(/C=C2\SC(=O)NC2=S)c2ccccc21 | 7.1 | 71.6* | -6.9 | -4.8 | -4.5
CCn1nc(C)c(CNC(=O)c2cc(COc3ccc(F)cc3Cl)on2)c1C | nt | 2.9 | 0.5 | -4.7 | -2.3
O=[n+]1c2c(n([O-])c3cc(F)c(N4CCCC4)cc31)CCCC2 | -1.8 | 101.5* | -5.4 | -6.7 | -5.3
O=C(COc1ccc([N+](=O)[O-])cc1)Nc1ccc(CN2CCOCC2)cc1 | 3.3 | -2.9 | -2.2 | 4.9 | -11.4
Clc1ccc(OCc2nnc(-c3ccccc3Br)o2)c(Cl)c1 | -2.0 | 90.6* | 17.0 | 7.0 | -2.6
NNC(=S)Nc1cc(S(=O)(=O)N2CCOCC2)ccc1N1CCOCC1 | -3.5 | -2.5 | 93.7* | -0.6 | -10.4
CN(C)S(=O)(=O)c1ccc(NC(=O)c2ccc3ncsc3c2)cc1 | nt | -19.4 | 2.7 | 0.7 | -13.3
c1ccc(-c2nnc(-c3cccc(-c4nnc(-c5ccccc5)o4)c3)o2)cc1 | -3.5 | nt | nt | nt | 5.3
CC1=C(C(=O)OC(C)C)C(c2ccccc2Cl)CC(=O)N1 (stereo unspecified) | 3.2 | -11.6 | 80.0* | 4.4 | 3.8
O=[N+]([O-])c1ccc(/C=C/c2nc3ccc([N+](=O)[O-])cc3[nH]2)cc1 | -3.9 | 112.9* | 85.5*[fluorescence artefact?] | -10.3 | -5.8
CCCCNC(=O)c1c(N)n(/N=C/c2ccccn2)c2nc3ccccc3nc12 | 4.9 | -4.9 | 81.1* | -65.4 | -8.9
CCCC(=O)Nc1c2c(nc3ccccc13)N(c1ccccc1)CC2 | 1.1 | -20.6 | -1.4 | 3.0 | -7.6
CCN1/C(=C2\SC(=S)N(Cc3ccccc3)C2=O)Sc2ccccc21 | 1.4 | 52.9* | -4.2 | 3.1 | 6.3
